The target of data set [1] is T1, claudin-1 (Mus musculus, UniProt O88551).
T1 sequence (O88551 1-211): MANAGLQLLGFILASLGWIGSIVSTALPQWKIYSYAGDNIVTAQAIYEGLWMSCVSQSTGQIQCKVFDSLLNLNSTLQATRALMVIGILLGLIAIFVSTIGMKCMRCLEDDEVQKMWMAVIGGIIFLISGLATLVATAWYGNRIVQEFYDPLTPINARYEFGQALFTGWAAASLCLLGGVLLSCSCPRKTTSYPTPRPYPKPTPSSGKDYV
Briefly: Ex vivo peptide staining. The class given is binding. The settings on record: for Mean fluorescence intensity, adenoma vs normal: ex vivo staining, 0.5 μM peptide, paired t tests, n = 6 per group. The gist of the method: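 Distal colon was opened, rinsed in cold PBS, fixed ~48 h in 10% neutral-buffered formalin, moved to 70% ethanol and processed for histology. Adjacent sections were deparaffinized and antigen-retrieved. Blocking was 2% BSA ~1 h, then 0.5 μM peptide for 10 min. For colocalization, peptide came first, then anti-claudin-1 antibody detected with AF488 goat anti-rabbit IgG. Imaged by inverted confocal microscopy.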

For data set [2], the target named is T1, claudin-1. Briefly: Side-view confocal endomicroscopy of colon in vivo. Conditions: for Binding/staining pattern in normal colon on confocal images: in vivo, ~1 hour after i.v. 200 μM in 200 μL PBS. More on the design: species or system CPC;Apc mice.
The nature of data set [3]: Biodistribution in major organs. On the set-up: species or system CPC;Apc mice. Conditions: organs ex vivo ~1 hour after i.v. injection, IVIS, n = 6. The gist of the method: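 CPC;Apc mice received 200 μL PBS containing 200 μM labelled peptide, control peptide or free Cy5.5 i.v. They were sacrificed ~1 h later. Organs were rinsed in cold PBS, dried and imaged unperfused (ex 640 nm, em 720 nm). Intensity was averaged from three regions per organ. Values were log-transformed and fitted to an ANOVA with 24 means (3 groups, 8 tissues) plus mouse effects.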

Data set [4] can be described thus: Serum stability by HPLC, incubation in mouse serum ex vivo. The class given is in vitro ADME. The settings on record: 30 uM peptide in mouse serum at 37 °C, supernatant analysed by HPLC. The gist of the method:
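Peptide at 30 uM was incubated in mouse serum at 37 °C for up to 24 h. Samples were taken at 0, 1, 2 and 24 h and centrifuged at 14,000 rpm. Supernatant aliquots were analysed by HPLC at each time point.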

Data set [5] deals with T1, claudin-1. The class given is in vivo, CPC;Apc mice. Conditions: wide-field NIR fluorescence after intravenous administration. The gist of the method:
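Mice aged 2–4 months ate chlorophyll-free chow for 1 week, were fasted 4–6 h and had the colon rinsed with water. They were under isoflurane 2–4% in oxygen (0.5 L/min). A rigid endoscope in the distal colon gave 671 nm excitation; 200 μM peptide in 200 μL PBS was given i.v. Images were taken 0–24 h and normalised to coregistered reflectance. T/B ratios used mean intensity of three 20×20 μm2 regions each for adenoma and adjacent normal mucosa. Control peptide was imaged in the same mouse 7 days later. n = 6 mice per group; data log-transformed; paired t tests.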

[6] abbreviates: ex vivo, peptide then anti-claudin-1 antibody-AF488, merged image.

Take RTSPSSR [RTS*-Cy5.5]: the “Mean fluorescence intensity, adenoma vs normal” value on claudin-1 [1] is listed as “significantly greater for adenoma vs normal”. On claudin-1 [1] (setting [6]), the “Correlation ρ of co-staining with anti-claudin-1 antibody, adenoma” value came to 0.66 and the “Correlation ρ of co-staining with anti-claudin-1 antibody, normal colon” value is recorded as 0.60. Also, the “Mean fluorescence intensity, adenoma vs adjacent normal colon” value on claudin-1 [2] (confocal, ~1 hour after injection, paired t test, n = 11 mice) was “significantly greater for adenoma than for adjacent normal colon”. On claudin-1 [2], the “Binding/staining pattern in normal colon on confocal images” value is given as “binding at tight junctions in between cells”. The “Mean fluorescence intensity, adenoma vs adjacent normal colon” value in data set [3] is given as “significantly greater”. For the same substance, the “Peptide stability in mouse serum by HPLC at 24 hours” value in data set [4] is recorded as “signs of peptide breakdown”. Also, at claudin-1 [5], the “Fluorescence signal from nonpolypoid adenoma” value is given as “increased intensity”.
Take “SPTSSRR [SPT*-Cy5.5, reference compound]”: the “Staining of adenoma and normal colon sections” value at claudin-1 [1] (0.5 μM peptide for 10 minutes on formalin-fixed sections, confocal microscope) is reported as “Minimal signal”. The “Mean fluorescence intensity, adenoma vs normal” value at claudin-1 [1] is listed as “No difference”. The “Binding/staining pattern in normal colon on confocal images” value at claudin-1 [2] is on record as “vague appearance of crypt structures”. Moreover, at claudin-1 [5], the “Fluorescence signal from nonpolypoid adenoma” value was “minimal signal” and the “Fluorescence signal from polypoid adenoma” value is recorded as “minimal signal”.

These data come from article PMC7056050 (Clinical and Translational Gastroenterology, 2020).
